Sampled rows, rich in hits. Any-hit rate of the full collection: about 9.6%.
TNAP inh noacc: TNAP (human) inhibition, acceptor-free conditions; 0.26% of 200,000 active; purified TNAP, CDP-star luminescence, 30 min; P05186; inhibition, % at 20 µM;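 active = tissue-nonspecific alkaline phosphatase inhibition above about 50% at 20 µM in the single-dose screen, limit read from the data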;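 note: 0% = DMSO negative control and 100% = EDTA positive control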
Target sequence (P05186 whole entry, looked up): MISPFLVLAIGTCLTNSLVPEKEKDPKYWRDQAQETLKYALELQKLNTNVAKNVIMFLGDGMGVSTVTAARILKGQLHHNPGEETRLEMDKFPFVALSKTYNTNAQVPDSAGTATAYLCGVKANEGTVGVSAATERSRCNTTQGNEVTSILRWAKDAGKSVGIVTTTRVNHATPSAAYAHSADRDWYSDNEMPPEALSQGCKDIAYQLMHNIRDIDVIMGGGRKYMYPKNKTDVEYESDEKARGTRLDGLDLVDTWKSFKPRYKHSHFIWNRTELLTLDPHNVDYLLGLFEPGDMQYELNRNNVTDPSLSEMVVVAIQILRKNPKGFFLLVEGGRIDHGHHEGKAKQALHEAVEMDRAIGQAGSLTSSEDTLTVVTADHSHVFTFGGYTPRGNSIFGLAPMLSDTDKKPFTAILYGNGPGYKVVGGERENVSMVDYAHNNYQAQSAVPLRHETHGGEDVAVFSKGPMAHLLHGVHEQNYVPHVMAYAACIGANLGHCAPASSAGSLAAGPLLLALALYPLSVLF
PTEN del growth: PTEN-deleted cell growth suppression; HCT116 PTEN-null viability, CellTiter-Glo, 60 h; stronger effect = lower value; viability, % at 10 µM; 1.2% of 140,000 active;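 active = viability at or below a set limit, 4 SD under the median of all tested compounds, cut at about 3.7% in these data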;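 note: PTEN knockout HCT116 line with beta catenin targeted HCT116 as companion control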
bCat KO growth: beta-catenin-lacking colon tumor cell growth suppression. HCT116 beta-catenin knockout viability, CellTiter-Glo, 60 h; stronger effect = lower value. viability, % at 10 µM. 1.5% of 140,000 active;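 active = viability at or under a set limit, the compound median less 4 SD, cut at about 6% in these data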;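 note: 0% = Hyamine 1622 control at 20 µM and 100% = untreated cell control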
TNAP inh hiacc: inhibitors of human TNAP at high phosphate acceptor concentration; P05186; purified TNAP, CDP-star luminescence, 1 M DEA; inhibition, % at 20 µM; 0.03% of 200,000 active;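 active = over 50% inhibition of tissue-nonspecific alkaline phosphatase at 20 µM in the single-dose screen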;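 note: plate controls were DMSO wells for no effect and EDTA-quenched wells as full inhibition for full effect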
TNAP act hiacc: increases human TNAP activity under high phosphate acceptor concentration; P05186; purified TNAP, CDP-star luminescence, 1 M DEA, 30 min; stronger effect = higher value; 0 = EDTA background, 1 = DMSO-only activity; activation factor at 20 µM; 200,000 tested, under 10 active; AID 1136;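 active = activation factor at least 2 at 20 µM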
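Measured by: Luminescent substrate turnover signal | Test system: Human TNAP | Input: TNAP 1/800 final | Dosing: 20 µM single point | Schedule: 30 min, room temperature | Controls: EDTA wells as negative control, DMSO wells as positive control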
L major viab: reduces viability of Leishmania major promastigotes | resazurin fluorescence viability | inhibition, % at 10 µM | 9% of 200,000 active; in the data active = inhibition above about 50%;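 note: promastigotes grown with compound for 44 hours at 28 °C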
An asterisk follows results filed as active.

For CSc1ccc(Cc2ccc(Cl)cc2Cl)nn1 the results were TNAP inh noacc -2, PTEN del growth 74, bCat KO growth 78, TNAP inh hiacc -4, TNAP act hiacc 1 and L major viab -1.
For O=C(CC(Nc1ccccc1)C(=O)O)c1ccccc1 (centres undefined) the results were TNAP inh noacc 2, PTEN del growth 85, bCat KO growth 76, TNAP inh hiacc -2 and TNAP act hiacc 1.
`Cc1cc(Cl)c(S(=O)(=O)Nc2ccc3c(c2)OCCO3)cc1OCC(=O)NC1CCCCC1` gave TNAP inh noacc -8, PTEN del growth 64, bCat KO growth 66, TNAP inh hiacc -6, TNAP act hiacc 1.1 and L major viab 99*.
`COc1ccc(C(=O)N2N=C(c3cccc(OC)c3)CC2(O)C(F)(F)F)cc1` (centres undefined) gave TNAP inh noacc -8, PTEN del growth 85, bCat KO growth 84, TNAP inh hiacc -4, TNAP act hiacc 1 and L major viab 43.
Screening Cc1cccc(NC(=O)c2sc3nc(-c4ccccc4)cn3c2C)n1 returned TNAP inh noacc -16, PTEN del growth 75, bCat KO growth 68, TNAP inh hiacc -3, TNAP act hiacc 1 and L major viab 18.
For O=C1CSC(c2cccc([N+](=O)[O-])c2)N1CCN1CCCCC1 (centres undefined) the results were TNAP inh noacc -8, TNAP inh hiacc -3, TNAP act hiacc 1 and L major viab 85*.
Screening COc1ccc2nc(SCC(=O)N3CCCCCC3)c(C#N)cc2c1 returned TNAP inh noacc -5, PTEN del growth 84, bCat KO growth 90, TNAP inh hiacc -6, TNAP act hiacc 1.1 and L major viab 80*.
For COc1ccc(OC)c(Cc2nnc(CCC(=O)NCc3nc4ccccc4s3)o2)c1 the results were TNAP inh noacc -8, TNAP inh hiacc -3, TNAP act hiacc 1 and L major viab -3.
CSCCC(NS(=O)(=O)c1ccc(Cl)c(Cl)c1)C(=O)O (centres undefined) was read as TNAP inh noacc -6, TNAP inh hiacc 0, TNAP act hiacc 1 and L major viab -7.
`O=[N+]([O-])c1cc(-c2nc3nc4ccccc4nc3n2CCc2ccccc2)cc([N+](=O)[O-])c1` gave TNAP inh noacc -7, PTEN del growth 76, bCat KO growth 65, TNAP inh hiacc -6, TNAP act hiacc 1.1 and L major viab 61*.
Cc1ccc(COc2ccsc2C(=O)NNC(N)=S)cc1 was read as TNAP inh noacc -137, TNAP inh hiacc -5, TNAP act hiacc 1 and L major viab 7.
For CCC(=O)Nc1ccc(C(=O)CSc2nnc(-c3ccc(NS(C)(=O)=O)cc3)n2C)cc1OC the results were TNAP inh noacc -8, PTEN del growth 101, bCat KO growth 92, TNAP inh hiacc -2, TNAP act hiacc 1 and L major viab -5.
`CSc1nc(NC(C)(C)C)nc(N2CCOCC2)n1` gave TNAP inh noacc -7, PTEN del growth 85, bCat KO growth 90, TNAP inh hiacc 0, TNAP act hiacc 1 and L major viab -1.
For Cc1c(-c2cccc(NC(=O)c3cccs3)c2)nc2ncccn12 the results were TNAP inh noacc 13, PTEN del growth 87, bCat KO growth 92, TNAP inh hiacc 8, TNAP act hiacc 0.9 and L major viab 75*.
`CCOC(=O)c1[nH]c2ccc(OC)cc2c1NC(=S)N1CCN(c2ccccn2)CC1` gave TNAP inh noacc -23, TNAP inh hiacc -7, TNAP act hiacc 1.1 and L major viab 54*.
For Oc1ccc(Cn2ccnc2)c2cccnc12 the results were TNAP inh noacc -11, TNAP inh hiacc -5, TNAP act hiacc 1 and L major viab 99*.
For CCCOc1cccc(-c2nn(-c3ccccc3)cc2/C=C(\C#N)C(=O)NCCCn2ccnc2)c1 the results were TNAP inh noacc 3, PTEN del growth 48, bCat KO growth 50, TNAP inh hiacc -1, TNAP act hiacc 1 and L major viab 89*.

Compound activity deposited in PubChem BioAssay by several laboratories.
